Data on one molecule can be found in ChEMBL document CHEMBL2034960, “Bryonolic acid transcriptional control of anti-inflammatory and antioxidant genes in macrophages in vitro and in vivo” (J Nat Prod, 2012).

Data set [1] deals with RAW264.7. The data set can be described thus: Antiinflammatory activity in mouse RAW264.7 cells assessed as inhibition of LPS-induced iNOS protein expression at 50 to 100 uM by immunoblot analysis. The note with it: TDE = time-dependent effect. The class given is functional, cell-based.
Data set [2] deals with RAW264.7. The data set can be described thus: Antioxidant activity in mouse RAW264.7 cells assessed as induction of HO1 expression at 100 uM after 66 hrs by immunoblot analysis. The class given is functional, cell-based. In general terms: A western blot detects proteins with antibodies after separation by electrophoresis.
The target of data set [3] is T1, Nuclear factor erythroid 2-related factor 2 (Mus musculus) (UniProt Q60795).
T1 sequence (whole entry): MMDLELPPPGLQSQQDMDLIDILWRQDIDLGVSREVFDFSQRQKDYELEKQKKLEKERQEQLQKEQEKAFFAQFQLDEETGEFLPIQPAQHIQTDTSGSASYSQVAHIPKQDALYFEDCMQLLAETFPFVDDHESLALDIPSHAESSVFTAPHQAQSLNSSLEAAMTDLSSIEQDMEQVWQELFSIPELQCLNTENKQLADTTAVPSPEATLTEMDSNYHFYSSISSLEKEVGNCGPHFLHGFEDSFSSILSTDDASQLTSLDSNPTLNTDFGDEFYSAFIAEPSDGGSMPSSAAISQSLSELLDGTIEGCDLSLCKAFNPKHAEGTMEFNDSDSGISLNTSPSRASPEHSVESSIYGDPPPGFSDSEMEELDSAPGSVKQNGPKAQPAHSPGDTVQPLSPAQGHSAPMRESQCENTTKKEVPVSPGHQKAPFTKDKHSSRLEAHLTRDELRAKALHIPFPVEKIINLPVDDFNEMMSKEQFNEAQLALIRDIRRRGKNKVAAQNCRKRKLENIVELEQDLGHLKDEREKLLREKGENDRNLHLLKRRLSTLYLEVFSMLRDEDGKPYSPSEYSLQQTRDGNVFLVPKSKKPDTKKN
The data set can be described thus: Induction of Nrf2-mediated CAT mRNA expression in mouse RAW264.7 cells at 100 uM after 16 hrs by quantitative RT-PCR analysis relative to control. The class given is cell-based.

The test system of data set [4] is RAW264.7. The data set can be described thus: Antioxidant activity in mouse RAW264.7 cells assessed as induction of HO1 expression at 100 uM after 72 hrs by immunoblot analysis. It counts as functional, cell-based.
Data set [5] concerns the target T1, Nuclear factor erythroid 2-related factor 2 (Mus musculus). The data set can be described thus: Induction of Nrf2-mediated GR mRNA expression in mouse RAW264.7 cells at 100 uM after 20 hrs by quantitative RT-PCR analysis relative to control. It counts as cell-based.
Data set [6] shares this target. The data set can be described thus: Induction of Nrf2-mediated GCLC mRNA expression in mouse RAW264.7 cells at 100 uM after 24 hrs by quantitative RT-PCR analysis relative to control. It counts as cell-based.
The target is the same in data set [7]. The data set can be described thus: Induction of Nrf2-mediated CAT mRNA expression in mouse RAW264.7 cells at 100 uM after 20 hrs by quantitative RT-PCR analysis relative to control. The class given is cell-based.
Data set [8] relates to Mus musculus. The data set can be described thus: Induction of HO1 […] expression in Nrf2-knock out C57BL/6 mouse liver at 500 mg/kg, ip measured after 8 hrs by immunoblot analysis.
Data set [9] concerns the target T1, Nuclear factor erythroid 2-related factor 2 (Mus musculus). The data set can be described thus: Induction of nuclear translocation of Nrf2 in mouse RAW264.7 cells assessed as decrease in cytoplasmic fraction at 50 uM after 1 hr. It counts as cell-based. In outline:
(§1)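 RAW 264.7 macrophages treated with 50 or 100 μM compound for various times (1–4 h window examined). Cytoplasmic and nuclear fractions were separated and probed for Nrf2 by immunoblot. Translocation was scored as loss of cytoplasmic Nrf2 and nuclear accumulation relative to DMSO control.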

Data set [10] has the same target. The data set can be described thus: Induction of Nrf2-mediated NQO1 mRNA expression in mouse RAW264.7 cells at 100 uM after 16 to 20 hrs by quantitative RT-PCR analysis relative to control. The class given is cell-based.
The target is the same in data set [11]. The data set can be described thus: Induction of nuclear translocation of Nrf2 in mouse RAW264.7 cells assessed as decrease in cytoplasmic fraction at 100 uM after 1 to 4 hrs. The class given is cell-based. In outline:
as §1

For data set [12], the system named is RAW264.7. The data set can be described thus: Antioxidant activity in LPS-stimulated mouse RAW264.7 cells assessed as induction of HO-1 mRNA expression at 100 uM after 24 hrs by RT-PCR analysis. The class given is functional, cell-based.
The test system of data set [13] is RAW264.7. The data set can be described thus: Antioxidant activity in mouse RAW264.7 cells assessed as induction of HO1 expression at 100 uM after 24 hrs by immunoblot analysis. The class given is functional, cell-based.
Data set [14] deals with T1, Nuclear factor erythroid 2-related factor 2 (Mus musculus). The data set can be described thus: Induction of nuclear translocation of Nrf2 in mouse RAW264.7 cells assessed as decrease in cytoplasmic fraction at 100 uM after 1 hr. The class given is cell-based. In outline:
as §1

The subject of data set [15] is Peritoneal macrophage cell. The data set can be described thus: Induction of HO1 […] expression in Nrf2-knockout mouse primary peritoneal macrophages at 5 to 100 uM after 48 hrs by immunoblot analysis. It counts as functional, cell-based.
The subject of data set [16] is RAW264.7. The data set can be described thus: Antioxidant activity in mouse RAW264.7 cells assessed as induction of HO1 expression at 100 uM after 48 hrs by immunoblot analysis. It counts as functional, cell-based.
Data set [17] concerns the target T1, Nuclear factor erythroid 2-related factor 2 (Mus musculus). The data set can be described thus: Induction of Nrf2-mediated HO1 mRNA expression in mouse RAW264.7 cells at 100 uM after 16 to 20 hrs by quantitative RT-PCR analysis relative to control. The class given is cell-based.
Data set [18] concerns RAW264.7. The data set can be described thus: Antioxidant activity in mouse RAW264.7 cells assessed as induction of HO1 expression at 10 to 100 uM by immunoblot analysis. The note with it: TDE = time-dependent effect. It counts as functional, cell-based.
Data set [19] deals with RAW264.7. The data set can be described thus: Antiinflammatory activity in mouse RAW264.7 cells assessed as inhibition of LPS-induced iNOS protein expression at 100 uM after 4 hrs by immunoblot analysis.
In data set [20] the test system is RAW264.7. The data set can be described thus: Cytotoxicity against mouse RAW264.7 cells at 1000 uM after 24 hrs by MTT assay. The class given is cell-based. The note with it: raw264.7, 24 h. For orientation: Tetrazolium dyes change colour on reduction, which living cells bring about.
Data set [21] concerns the target T1, Nuclear factor erythroid 2-related factor 2 (Mus musculus). The data set can be described thus: Induction of Nrf2-mediated HO1 […] expression in C57BL/6 mouse primary peritoneal macrophages after 48 hrs by immunoblot analysis.

Calls of active or inactive are those of the source. No cut-off for these calls is given here.

Turning to `CC1(C)[C@@H](O)CC[C@]2(C)C3=C(CC[C@@H]12)[C@@]1(C)CC[C@@]2(C)CC[C@@](C)(C(=O)O)C[C@H]2[C@]1(C)CC3` [BRYONOLIC ACID], the Activity result in data set [1] was “tde”; in data set [18], “tde”; in data set [20], “Toxic”; in data set [21], “Dose-dependent effect”. The result in data set [2], in [4], in data set [6], in data set [8] and in data set [15] was inactive. Moreover, the fold change (FC) came out at 1.7 in [3], 1.5 in [5] and 3.5 in [7]. Moreover, the result in data set [9], in data set [10], in [11], in data set [12], in [13] and in [14] was Active. Also, the outcome in data set [16], in [17] and in data set [19] was Active.
